According to ChEMBL document CHEMBL1154322, “Optimization of the antitumor efficacy of a synthetic mitochondrial toxin by increasing the residence time in the cytosol” (J Med Chem, 2009):
Activity calls are given as the source filed them. The calls are words filed in the database; no cut-off is given here.

Tests used:
[1] = Antiproliferative activity against MDCK2 cells after 72 hrs by MTT assay; type: functional, cell-based; conditions: Canis lupus familiaris, MDCK-II
Outline: (§1)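 Cells seeded in 96-well plates, attached overnight at 37 °C, 5% CO2, then cultured 72 h in medium with 10% fetal calf serum plus compound. Viability by MTT, formazan dissolved in DMSO, absorbance 550 nm; expressed as % of untreated control; IC50 = concentration inhibiting proliferation by 50%.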

HCT-116 = experiment: Antiproliferative activity against human HCT116 cells after 72 hrs by MTT assay; type: functional, cell-based; conditions: HCT-116, 72 h; outline: as §1
MCF7 = experiment: Antiproliferative activity against human MCF7 cells after 72 hrs by MTT assay; type: functional, cell-based; conditions: MCF7, 72 h; outline: as §1
K562 = experiment: Antiproliferative activity against human K562 cells after 72 hrs by MTT assay; type: functional, cell-based; conditions: K562, 72 h; outline: as §1
[2] = (§2) Antiproliferative activity against BAEC after 72 hrs by MTT assay; type: functional, Bos taurus; outline: as §1
[3] = Antiproliferative activity against mouse bEND.3 cells after 72 hrs by MTT assay; type: functional, cell-based; conditions: BEND3, 72 h; outline: as §1
BXPC-3 [4] = experiment: Antiproliferative activity against human BxPC3 cells after 72 hrs by MTT assay; type: functional, cell-based; conditions: BXPC-3, 72 h; outline: as §1
[5] = Antiproliferative activity against HMEC1 cells after 72 hrs by MTT assay; type: functional, cell-based; conditions: Homo sapiens, HMEC-1, 72 h; outline: as §1
[6] = system: Lewis lung carcinoma cell line; experiment: Antiproliferative activity against mouse LLC cells after 72 hrs by MTT assay; type: functional, cell-based; outline: as §1
HT-1080 = experiment: Antiproliferative activity against human HT1080 cells after 72 hrs by MTT assay; type: functional, cell-based; conditions: HT-1080, 72 h; outline: as §1
PANC-1 = experiment: Antiproliferative activity against human PANC1 cells after 72 hrs by MTT assay; type: functional, cell-based; conditions: PANC-1, 72 h; outline: as §1
[7] = Drug accumulation in BAEC in presence of MRP1/2 inhibitor Reversan by inductively coupled plasma spectrometry relative to untreated control; type: ADME, Bos taurus; conditions: cattle
Outline: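 BAE cells incubated 2 h with 50 μM arsenical with or without 5 μM Reversan; cellular arsenic by inductively coupled plasma spectrometry, expressed as % increase in accumulation; triplicates, two experiments.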

BXPC-3 [8] = experiment: Antitumor activity against human BxPC3 cells xenografted in BALB/c mouse assessed as tumor doubling time at 5 mg/kg/day, sc dosed for 18 days; type: functional, organism-based
[9] = Drug accumulation in BAEC assessed as accumulation rate up to 4 hrs by inductively coupled plasma spectrometry relative to 4-(N-(S-cysteinylacetyl)amino)phenylarsonous acid; type: ADME, Bos taurus; conditions: cattle
Outline: (§3)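 BAE cells seeded in 6-well plates, attached overnight, fresh medium, then 50 μM arsenical for up to 4 h; cytosolic arsenic by inductively coupled plasma spectrometry; accumulation rate (pmol As per 10^6 cells per min) from linear least-squares fit; triplicates.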

BAEC [10] = experiment: Antiproliferative activity against MRP1/2 inhibitor MK571 pretreated BAEC at 0.3 uM after 72 hrs by MTT assay; type: functional; conditions: Bos taurus
Outline: (§4)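 BAE cells pretreated 30 min with 15 μM MK571 or 2 μM Reversan, then incubated with 0.3 μM compound for 72 h; viability by MTT as % of control; mean ± SD of triplicates.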

[11] = Antiproliferative activity against BAEC after 72 hrs by MTT assay in presence of 20 uM gamma-glutamyl cysteine synthase inhibitor buthionine sulfoximine; type: functional, cell-based; conditions: Bos taurus
[12] = Antiproliferative activity against BAEC after 72 hrs by MTT assay in presence of 100 uM gamma-glutamyl cysteine synthase inhibitor buthionine sulfoximine; type: functional, Bos taurus
BAEC [13] = experiment: as §2; type: functional; conditions: Bos taurus; outline: as §1
BXPC-3 [14] = experiment: Antitumor activity against human BxPC3 cells xenografted in BALB/c mouse assessed as reduction of tumor proliferative index at 0.25 mg/kg/day, sc dosed for 18 days; type: functional, organism-based
Outline: (§5)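 Female 7-9 week Balb C nude mice given 3 × 10^6 BxPC-3 cells s.c. in proximal midline; at ~50 mm3, randomized and given s.c. flank micro-osmotic pumps (vehicle or 0.25 mg/kg/day) for 18 days. Excised tumors formalin-fixed, paraffin sections immunostained for CD31 (microvessels counted in five hot spots) or PCNA (positive cells per 100 tumor cells, three fields); one-way ANOVA.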

HEK293 [15] = experiment: Resistance index, ratio of IC50 for HEK293 cells overexpressing MRP4 to IC50 for wild type HEK293 cells; type: functional, Homo sapiens
Outline: (§6)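 Transfected MDCKII (MRP1-3), HEK293 (MRP4, MRP5) or MEF3.8 (MRP6, MDR1, BCRP) lines grown in DMEM with 10% calf serum; IC50 for proliferation arrest of each transfectant divided by IC50 of non-transfected parental cells.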

[16] = Antiproliferative activity against BAEC after 72 hrs by MTT assay in presence of 3 uM MRP1/2 inhibitor Reversan and 20 uM gamma-glutamyl cysteine synthase inhibitor buthionine sulfoximine; type: functional, cell-based; conditions: Bos taurus
HEK293 [17] = experiment: Resistance index, ratio of IC50 for HEK293 cells overexpressing MRP5 to IC50 for wild type HEK293 cells; type: functional, Homo sapiens; outline: as §6
[18] = Reduction of cell viability in BAEC after 48 hrs by propidium iodide staining; type: functional, cell-based; conditions: Bos taurus
HEK293 [19] = experiment: Resistance index, ratio of IC50 for mouse MEF3.8 cells overexpressing MDR1 to IC50 for wild type […]; type: functional
[20] = Potency ratio, ratio of IC50 for 4-(N-(S-Glutathionylacetyl)amino)phenylarsonous acid to compound for BAEC after 48 hrs by propidium iodide staining; type: functional, Bos taurus
BXPC-3 [21] = experiment: Potency ratio, ratio of antitumor activity of 4-(N-(S-Glutathionylacetyl)amino)phenylarsonous acid to compound antitumor activity against human BxPC3 cells xenografted in BALB/c; type: functional
Mus musculus [22] = experiment: Toxicity in human BxPC3 cells xenografted BALB/c mouse at 0.5 mg/kg/day, sc for 28 days; type: organism-based, BXPC-3; parameters: route subcutaneous; conditions: in vivo, 672 h
Outline: (§7)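 Female Balb C nude mice bearing s.c. BxPC-3 tumors given compound via 28-day s.c. flank micro-osmotic pumps; animal weight measured every 2 or 3 days and signs of toxicity observed.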

[23] = Potency ratio, ratio of IC50 for 4-(N-(S-Glutathionylacetyl)amino)phenylarsonous acid to compound for BAEC after 24 hrs by MTT assay; type: functional, Bos taurus
HEK293 [24] = experiment: Resistance index, ratio of IC50 for mouse MEF3.8 cells overexpressing BCRP to IC50 for wild type […]; type: functional
[25] = Drug accumulation in BAEC assessed as accumulation rate up to 4 hrs by inductively coupled plasma spectrometry relative to 4-(N-(S-cysteinylglycylacetyl)amino)phenylarsonous acid; type: ADME, Bos taurus; conditions: cattle; outline: as §3
BXPC-3 [26] = experiment: Antitumor activity against human BxPC3 cells xenografted in BALB/c mouse assessed as tumor doubling time at 0.5 mg/kg/day, sc (Rvb= 9.4 +/- 1.4 days); type: functional; conditions: route subcutaneous
[27] = Antiproliferative activity against BAEC after 72 hrs by MTT assay in presence of 3 uM MRP1/2 inhibitor Reversan; type: functional, cell-based; conditions: Bos taurus
BAEC [28] = experiment: Antiproliferative activity against OATP inhibitor DIDS pretreated BAEC at 3 uM after 24 hrs by MTT assay; type: functional, cell-based; conditions: Bos taurus
Outline: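 BAE cells untreated or pretreated 30 min with 500 μM DIDS, then 3 μM compound for 24 h; viability by MTT, % of control; triplicates, two experiments.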

BAEC [29] = experiment: Antiproliferative activity against MRP1/2 inhibitor Reversan pretreated BAEC at 0.3 uM after 72 hrs by MTT assay; type: functional, cell-based; conditions: Bos taurus; outline: as §4
BXPC-3 [30] = experiment: Antiangiogenic activity against human BxPC3 cells xenografted in BALB/c mouse assessed as reduction of tumor blood vessel density at 0.25 mg/kg/day, sc dosed for 18 days; type: functional, organism-based; outline: as §5
[31] = Drug accumulation in BAEC assessed as accumulation rate up to 4 hrs by inductively coupled plasma spectrometry relative to 4-(N-(S-Glutathionylacetyl)amino)phenylarsonous acid; type: ADME, Bos taurus; conditions: cattle; outline: as §3
[32] = Resistance index, ratio of IC50 for MDCK2 cells overexpressing MRP2 to IC50 for wild type MDCK2 cells; type: functional, Canis lupus familiaris; outline: as §6
Mus musculus [33] = experiment: Toxicity in human BxPC3 cells xenografted BALB/c mouse at 0.25 mg/kg/day, sc for 28 days; type: organism-based, BXPC-3; parameters: route subcutaneous; conditions: in vivo, 672 h; outline: as §7
[34] = Potency ratio, ratio of IC50 for 4-(N-(S-cysteinylglycylacetyl)amino)phenylarsonous acid to compound for BAEC after 24 hrs by MTT assay; type: functional, Bos taurus
BXPC-3 [35] = experiment: Antitumor activity against human BxPC3 cells xenografted in BALB/c mouse assessed as tumor doubling time at 0.25 mg/kg/day, sc (Rvb= 9.4 +/- 1.4 days); type: functional; conditions: route subcutaneous
[36] = Resistance index, ratio of IC50 for MDCK2 cells overexpressing MRP3 to IC50 for wild type MDCK2 cells; type: functional, Canis lupus familiaris; outline: as §6
HEK293 [37] = experiment: Resistance index, ratio of IC50 for mouse MEF3.8 cells overexpressing MRP6 to IC50 for wild type […]; type: functional
[38] = Potency ratio, ratio of IC50 for 4-(N-(S-cysteinylacetyl)amino)phenylarsonous acid to compound for BAEC after 24 hrs by MTT assay; type: functional, Bos taurus
[39] = Resistance index, ratio of IC50 for MDCK2 cells overexpressing MRP1 to IC50 for wild type MDCK2 cells; type: functional, Canis lupus familiaris; outline: as §6

## N[C@@H](CCC(=O)N[C@@H](CSCC(=O)Nc1ccc([As](O)O)cc1)C(=O)NCC(=O)O)C(=O)O
[1]
  IC50: 13 µM
HCT-116
  IC50: 43 µM
MCF7
  IC50: 51 µM
K562
  IC50: 14 µM
[2]; Bos taurus, BAEC, 72 h
  IC50: 10 µM
[3]
  IC50: 42 µM
BXPC-3 [4]
  IC50: 270 µM
[5]
  IC50: 23 µM
[6]
  IC50: 41 µM
HT-1080
  IC50: 25 µM
PANC-1
  IC50: 43 µM

## N[C@H](CSCC(=O)Nc1ccc([As](O)O)cc1)C(=O)O
[7]
  Drug uptake: 114%

## N[C@H](CSCC(=O)Nc1ccc([As](O)O)cc1)C(=O)NCC(=O)O
[7]
  Drug uptake: 197%

## CC(C)(SCC(=O)Nc1ccc([As](O)O)cc1)[C@@H](N)C(=O)O
BXPC-3 [8]
  Activity: Active
[1]
  IC50: 2.4 µM
[9]
  fold change (FC): 10
HCT-116
  IC50: 5.9 µM
MCF7
  IC50: 9.4 µM
BAEC [10]
  Activity: Active
K562
  IC50: 1.8 µM
[11]
  IC50: 0.07 µM
[12]
  Activity: 16 nM
BAEC [13]
  Activity: inactive
[2]
  Activity: 440 nM
BXPC-3 [14]
  Activity: Active
HEK293 [15]
  Ratio IC50: 0.5
[16]
  IC50: 0.02 µM
HEK293 [17]
  Ratio IC50: 0.4
[18]
  IC50: 3.5 µM
HEK293 [19]
  Ratio IC50: 1.2
[20]
  Ratio IC50: 21
BXPC-3 [21]
  Ratio IC50: 20
Mus musculus [22]
  Activity: Non-toxic
[23]
  Ratio IC50: 44
[3]
  IC50: 2.5 µM
HEK293 [24]
  Ratio IC50: 1.1
[25]
  fold change (FC): 9
BXPC-3 [26]
  Activity: 13.8 days
[27]
  IC50: 0.13 µM
BXPC-3 [4]
  IC50: 21 µM
BAEC [28]
  Activity: inactive
BAEC [29]
  Activity: Active
[5]
  IC50: 2 µM
BXPC-3 [30]
  Activity: Active
[31]
  fold change (FC): 85
[32]
  Ratio IC50: 4.6
[6]
  IC50: 5.3 µM
Mus musculus [33]
  Activity: Non-toxic
[34]
  Ratio IC50: 8
HT-1080
  IC50: 4.1 µM
BXPC-3 [35]
  Activity: 15.6 days
[7]
  Drug uptake: 52%
[36]
  Ratio IC50: 0.8
HEK293 [37]
  Ratio IC50: 1.3
[38]
  Ratio IC50: 6
PANC-1
  IC50: 6.4 µM
[39]
  Ratio IC50: 3.7
